Calls of active or inactive are those of the source.
Columns and labels:
[1] = system: Mus musculus; test: Ability to antagonise intraperitoneal administration; weakly active (>=10% and <=30% antagonism) at 30 mg/kg is represented as >30; type: functional; conditions: ip
Outline: (§1)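 Nonfasted male Swiss Webster mice, 18–24 g, ten per dose level and in saline controls. Test compound given ip 30 min before tetrabenazine 32 mg/kg ip; dose expressed as free base. Motor activity and ptosis scored. Control response ≤90% corrected by Abbott's formula.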

[2] = species on record: Mus musculus; test: Antagonism of tetrabenazine (TBZ)-induced depression measured in mice by motor activity; type: functional; conditions: Mus musculus; read-out: ED50; outline: as §1
[3] = species on record: Mus musculus; test: Gross behavioral effects ascertained in mice; W indicates weak stimulant or depressant activity of little significance.; type: functional, organism-based
Outline: (§2)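 Male Swiss Webster mice, 18–24 g, three per dose, given ip doses of 1, 3, 10, 30, 100 and 300 mg/kg. Observed for gross behavior and held for 4 days. Scored as weak (W), stimulant (S), depressant (D) or convulsant (C).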

[4] = target: Sodium-dependent dopamine transporter (Rattus norvegicus) (UniProt P23977); test: Ability to inhibit the uptake of [3H]dopamine (DA) 0.1 uM concentration at rat brain synaptosomes; type: functional, subcellular
Outline: (§3)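 Male Wistar rat brain synaptosomes (P2 fraction): hypothalamus for NE, striatum for DA, cerebral cortex for 5-HT. Buffer is Tris- or HEPES-buffered salt medium with glucose, ascorbate and nialamide, pH 7.4 at 37 °C. Preincubated 10 min at 37 °C with compound. Uptake started with [3H]NE 100–300 nM, [3H]DA 50–300 nM or [3H]5-HT 100–200 nM, incubated 3 min (DA) or 6–10 min (NE, 5-HT). Blanks held on ice. Filtered, counted by scintillation.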

[5] = target: Norepinephrine transporter (Rattus norvegicus) (UniProt Q9WTR4); test: Ability to inhibit the uptake of [3H]norepinephrine (NE) 0.1 uM concentration at rat brain synaptosomes; type: functional, subcellular; outline: as §3
[6] = target: Sodium-dependent serotonin transporter (Rattus norvegicus) (UniProt P31652); test: Ability to inhibit the uptake of [3H]- serotonin(5-HT) 0.1 uM concentration at rat brain synaptosomes; type: functional, subcellular; outline: as §3
[7] = target: D(1A) dopamine receptor (Rattus norvegicus, UniProt P18901); test: Binding affinity towards Dopamine receptor D1
[8] = target: D(2) dopamine receptor (Rattus norvegicus) (UniProt P61169); test: Binding affinity towards dopamine receptor D2 at 1.0 uM concentration
Outline: (§4)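 Rat brain crude synaptic membranes in 20 mM NaHEPES pH 7.5. Ligands: α1 cortex […] 0.4 nM, nonspecific with (-)-NE 100 μM, 30 min at 25 °C. […] D2 striatum [3H]spiperone 0.05 nM with (+)-butaclamol 1 μM, 45 min at 37 °C. S1 cortex [3H]5-HT 1 nM plus glutathione and MgCl2, with 5-HT 10 μM, 20 min at 37 °C. […] Samples filtered on GF/B and counted.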

[9] = species on record: Mus musculus; test: Antagonism of tetrabenazine (TBZ)-induced depression in mice measured for ptosis; type: functional; conditions: Mus musculus; read-out: ED50; outline: as §1
[10] = species on record: Mus musculus; test: Gross behavioral effects ascertained in mice; S indicates significant stimulant properties.; type: functional, organism-based; outline: as §2
[11] = target: Muscarinic acetylcholine receptor (Rattus norvegicus) (UniProt P08482+P08483+P08485+P08911+P10980); test: Binding affinity towards Muscarinic acetylcholine receptor at 1.0 uM concentration; type: protein assay
[12] = target: Sodium-dependent dopamine transporter (Rattus norvegicus, UniProt P23977); test: Inhibition of the uptake of tritiated dopamine (DA) in rat synaptosomes; type: subcellular, Brain
[13] = target: Norepinephrine transporter (Rattus norvegicus, UniProt Q9WTR4); test: Inhibition of uptake of tritiated norepinephrine (NE) in rat synaptosomes; type: subcellular, Brain
[14] = target: T1, Adrenergic receptor alpha-1 (Rattus norvegicus, UniProt P15823+P23944+P43140); test: Binding affinity towards alpha-1 adrenergic receptor; type: protein assay
T1 sequence (P15823 whole entry): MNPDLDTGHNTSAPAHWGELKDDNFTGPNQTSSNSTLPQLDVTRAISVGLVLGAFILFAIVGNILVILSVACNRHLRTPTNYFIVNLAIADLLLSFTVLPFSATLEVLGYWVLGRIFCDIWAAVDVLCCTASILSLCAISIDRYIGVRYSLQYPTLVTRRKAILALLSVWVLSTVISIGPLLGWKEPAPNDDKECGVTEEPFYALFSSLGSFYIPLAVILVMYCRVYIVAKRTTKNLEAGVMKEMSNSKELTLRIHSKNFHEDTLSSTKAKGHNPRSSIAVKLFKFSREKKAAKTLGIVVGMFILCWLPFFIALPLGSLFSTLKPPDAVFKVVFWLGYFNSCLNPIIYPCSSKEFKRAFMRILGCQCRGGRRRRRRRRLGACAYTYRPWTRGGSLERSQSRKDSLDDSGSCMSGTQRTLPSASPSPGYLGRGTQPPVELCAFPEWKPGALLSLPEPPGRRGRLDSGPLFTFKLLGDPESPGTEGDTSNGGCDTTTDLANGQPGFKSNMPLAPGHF
T1 sequence (P23944 whole entry): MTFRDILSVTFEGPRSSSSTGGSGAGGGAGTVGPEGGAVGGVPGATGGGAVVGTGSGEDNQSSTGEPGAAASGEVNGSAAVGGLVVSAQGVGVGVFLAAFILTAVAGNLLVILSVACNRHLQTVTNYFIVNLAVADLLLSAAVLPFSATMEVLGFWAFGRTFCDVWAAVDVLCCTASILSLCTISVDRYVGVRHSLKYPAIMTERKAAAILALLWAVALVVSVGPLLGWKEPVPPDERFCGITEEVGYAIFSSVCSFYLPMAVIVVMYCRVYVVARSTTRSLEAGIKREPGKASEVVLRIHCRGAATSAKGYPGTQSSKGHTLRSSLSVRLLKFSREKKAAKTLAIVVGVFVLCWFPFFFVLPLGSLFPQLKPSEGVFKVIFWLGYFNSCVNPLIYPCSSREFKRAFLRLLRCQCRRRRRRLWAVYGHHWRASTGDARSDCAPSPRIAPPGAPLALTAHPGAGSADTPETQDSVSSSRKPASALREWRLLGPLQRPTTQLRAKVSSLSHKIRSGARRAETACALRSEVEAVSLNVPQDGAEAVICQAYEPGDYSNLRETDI
T1 sequence (P43140 whole entry): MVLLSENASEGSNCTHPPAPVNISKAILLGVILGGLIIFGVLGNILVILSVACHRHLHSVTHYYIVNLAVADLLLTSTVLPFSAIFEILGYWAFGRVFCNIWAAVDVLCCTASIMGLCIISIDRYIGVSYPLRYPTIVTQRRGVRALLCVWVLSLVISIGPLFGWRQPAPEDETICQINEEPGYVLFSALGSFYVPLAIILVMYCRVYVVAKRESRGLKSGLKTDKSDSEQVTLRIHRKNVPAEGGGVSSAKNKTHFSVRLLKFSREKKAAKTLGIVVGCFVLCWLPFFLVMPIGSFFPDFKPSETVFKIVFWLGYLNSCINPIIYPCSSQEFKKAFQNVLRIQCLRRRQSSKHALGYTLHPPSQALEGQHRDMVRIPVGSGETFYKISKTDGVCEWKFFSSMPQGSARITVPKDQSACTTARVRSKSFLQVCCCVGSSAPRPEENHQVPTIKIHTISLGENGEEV

[15] = target: Adrenergic receptor alpha-2 (Rattus norvegicus) (UniProt P22086+P19328+P22909); test: Binding affinity towards alpha-2 adrenergic receptor at 1.0 uM concentration; type: protein assay
[16] = system: Mus musculus; test: Ability to antagonise intraperitoneal dose; inactive (<10% antagonism) at 30 mgjkg is represented as I-30.; type: functional, organism-based; outline: as §1
[17] = species on record: Mus musculus; test: Gross behavioral effects ascertained in mice; W/C indicates weak stimulant or depressant activity of little significance/ overt convulsant; type: functional, organism-based
Outline: (§5)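 Male Swiss Webster albino mice, 18–24 g, three per dose, given ip 1, 3, 10, 30, 100 and 300 mg/kg. Gross behaviour observed and held 4 days. Estimated LD50 range from lethality count on day 4. Scored as weak stimulant/depressant, significant stimulant, significant depressant or overt convulsant.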

[18] = target: Serotonin 2 (5-HT2) receptor (Rattus norvegicus) (UniProt P30994+P08909+P14842); test: Binding affinity towards 5-hydroxytryptamine 2 receptor at 1.0 uM concentration; type: protein assay; outline: as §4
[19] = species on record: Mus musculus; test: Gross behavioral effects ascertained in mice; D indicates significant depressant properties.; type: functional, organism-based; outline: as §5
[20] = target: Sodium-dependent serotonin transporter (Rattus norvegicus) (UniProt P31652); test: Inhibition of tritiated serotonin(5-HT) uptake at 0.1 uM concentration; type: functional; outline: as §3

Chain of Norepinephrine transporter (Rattus norvegicus) (Q9WTR4 as listed by the source): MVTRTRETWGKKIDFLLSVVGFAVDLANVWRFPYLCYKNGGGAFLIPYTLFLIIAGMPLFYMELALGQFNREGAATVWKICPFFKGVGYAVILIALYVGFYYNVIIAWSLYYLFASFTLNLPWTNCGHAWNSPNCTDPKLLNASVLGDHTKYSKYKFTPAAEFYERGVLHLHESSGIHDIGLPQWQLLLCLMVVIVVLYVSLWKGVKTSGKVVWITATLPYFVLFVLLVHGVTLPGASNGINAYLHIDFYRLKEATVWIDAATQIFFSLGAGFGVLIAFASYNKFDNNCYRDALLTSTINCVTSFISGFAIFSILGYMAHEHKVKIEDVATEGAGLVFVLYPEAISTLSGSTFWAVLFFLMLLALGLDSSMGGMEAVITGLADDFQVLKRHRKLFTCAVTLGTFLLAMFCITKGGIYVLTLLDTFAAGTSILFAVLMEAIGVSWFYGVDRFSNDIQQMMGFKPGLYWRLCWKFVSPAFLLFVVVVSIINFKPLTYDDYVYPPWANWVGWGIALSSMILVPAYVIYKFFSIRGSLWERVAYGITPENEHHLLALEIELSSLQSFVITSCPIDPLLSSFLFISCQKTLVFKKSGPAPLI
Chain of Norepinephrine transporter (Q9WTR4 whole entry): as the sequence (Q9WTR4 as listed by the source) above
Chain of Sodium-dependent serotonin transporter (Rattus norvegicus) (P31652 whole entry): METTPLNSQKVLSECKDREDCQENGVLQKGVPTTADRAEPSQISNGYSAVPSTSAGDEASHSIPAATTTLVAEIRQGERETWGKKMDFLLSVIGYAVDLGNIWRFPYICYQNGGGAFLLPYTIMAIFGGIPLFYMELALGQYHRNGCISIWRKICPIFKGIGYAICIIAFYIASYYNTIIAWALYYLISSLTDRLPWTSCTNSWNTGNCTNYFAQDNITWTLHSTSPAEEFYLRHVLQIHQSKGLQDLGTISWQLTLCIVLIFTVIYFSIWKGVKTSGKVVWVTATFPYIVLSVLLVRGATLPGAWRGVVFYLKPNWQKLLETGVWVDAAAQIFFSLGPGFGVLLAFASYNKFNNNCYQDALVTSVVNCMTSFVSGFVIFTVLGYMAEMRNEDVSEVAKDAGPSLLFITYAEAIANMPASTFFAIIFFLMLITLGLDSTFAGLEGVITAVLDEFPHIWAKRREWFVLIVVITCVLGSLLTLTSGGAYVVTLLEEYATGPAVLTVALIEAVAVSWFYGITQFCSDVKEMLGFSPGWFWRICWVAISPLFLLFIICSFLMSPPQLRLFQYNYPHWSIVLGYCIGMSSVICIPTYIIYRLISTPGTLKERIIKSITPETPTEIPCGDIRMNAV
Chain of Sodium-dependent dopamine transporter (P23977 whole entry): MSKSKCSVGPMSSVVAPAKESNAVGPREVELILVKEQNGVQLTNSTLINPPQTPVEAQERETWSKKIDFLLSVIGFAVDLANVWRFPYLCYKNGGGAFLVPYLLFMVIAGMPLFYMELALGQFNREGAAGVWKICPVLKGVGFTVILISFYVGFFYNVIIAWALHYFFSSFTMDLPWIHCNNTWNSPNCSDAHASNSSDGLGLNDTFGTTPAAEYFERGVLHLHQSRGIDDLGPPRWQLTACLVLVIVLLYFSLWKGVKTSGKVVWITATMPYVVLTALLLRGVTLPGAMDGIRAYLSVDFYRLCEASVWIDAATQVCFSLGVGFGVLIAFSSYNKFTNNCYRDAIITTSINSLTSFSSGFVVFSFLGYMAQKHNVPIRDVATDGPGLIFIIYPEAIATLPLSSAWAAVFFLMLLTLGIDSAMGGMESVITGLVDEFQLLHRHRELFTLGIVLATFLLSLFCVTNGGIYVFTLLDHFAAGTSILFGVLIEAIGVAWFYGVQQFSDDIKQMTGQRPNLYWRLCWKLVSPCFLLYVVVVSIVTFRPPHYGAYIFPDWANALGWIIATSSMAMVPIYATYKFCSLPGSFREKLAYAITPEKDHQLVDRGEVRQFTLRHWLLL
Chain of Sodium-dependent dopamine transporter (Rattus norvegicus) (P23977 whole entry): as above
Chain of D(2) dopamine receptor (Rattus norvegicus) (P61169 whole entry): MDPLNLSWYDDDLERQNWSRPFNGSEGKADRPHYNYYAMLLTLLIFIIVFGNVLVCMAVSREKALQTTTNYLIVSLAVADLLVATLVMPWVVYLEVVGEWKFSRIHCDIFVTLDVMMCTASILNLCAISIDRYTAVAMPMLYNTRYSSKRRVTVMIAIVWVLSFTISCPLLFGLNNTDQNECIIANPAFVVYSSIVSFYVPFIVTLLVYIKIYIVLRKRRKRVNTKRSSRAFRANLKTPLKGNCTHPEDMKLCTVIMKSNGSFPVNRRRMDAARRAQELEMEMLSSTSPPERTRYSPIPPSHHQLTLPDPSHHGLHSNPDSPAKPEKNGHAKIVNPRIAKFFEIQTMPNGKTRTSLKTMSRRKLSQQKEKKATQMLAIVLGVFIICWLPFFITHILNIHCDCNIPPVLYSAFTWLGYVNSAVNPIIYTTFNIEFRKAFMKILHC
Chain of D(1A) dopamine receptor (P18901 whole entry): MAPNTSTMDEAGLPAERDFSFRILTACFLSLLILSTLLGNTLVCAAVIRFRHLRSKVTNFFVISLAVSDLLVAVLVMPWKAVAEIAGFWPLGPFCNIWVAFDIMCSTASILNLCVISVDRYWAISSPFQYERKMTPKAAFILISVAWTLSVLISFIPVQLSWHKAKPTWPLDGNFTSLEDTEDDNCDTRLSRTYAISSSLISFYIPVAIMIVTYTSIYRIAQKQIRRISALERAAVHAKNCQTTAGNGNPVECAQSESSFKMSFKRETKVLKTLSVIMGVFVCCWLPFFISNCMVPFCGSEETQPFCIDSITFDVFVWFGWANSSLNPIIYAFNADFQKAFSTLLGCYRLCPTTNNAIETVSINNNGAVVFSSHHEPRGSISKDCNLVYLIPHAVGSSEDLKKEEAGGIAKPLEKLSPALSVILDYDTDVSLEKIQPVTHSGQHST
Chain of Serotonin 2 (5-HT2) receptor (Rattus norvegicus) (P08909 whole entry, looked up): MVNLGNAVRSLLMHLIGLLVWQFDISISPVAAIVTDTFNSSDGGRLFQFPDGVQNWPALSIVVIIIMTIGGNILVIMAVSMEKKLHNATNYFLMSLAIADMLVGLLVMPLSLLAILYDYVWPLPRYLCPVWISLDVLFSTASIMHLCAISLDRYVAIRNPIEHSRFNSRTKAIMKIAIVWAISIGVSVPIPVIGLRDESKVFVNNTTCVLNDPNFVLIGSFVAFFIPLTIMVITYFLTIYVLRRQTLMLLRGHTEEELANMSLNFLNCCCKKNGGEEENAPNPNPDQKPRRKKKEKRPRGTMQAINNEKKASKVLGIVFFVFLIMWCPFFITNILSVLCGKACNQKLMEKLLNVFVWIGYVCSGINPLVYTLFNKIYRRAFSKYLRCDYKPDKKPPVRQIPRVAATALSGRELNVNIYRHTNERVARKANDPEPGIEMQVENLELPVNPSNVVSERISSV
Chain of Serotonin 2 (5-HT2) receptor (Rattus norvegicus) (P14842 whole entry, looked up): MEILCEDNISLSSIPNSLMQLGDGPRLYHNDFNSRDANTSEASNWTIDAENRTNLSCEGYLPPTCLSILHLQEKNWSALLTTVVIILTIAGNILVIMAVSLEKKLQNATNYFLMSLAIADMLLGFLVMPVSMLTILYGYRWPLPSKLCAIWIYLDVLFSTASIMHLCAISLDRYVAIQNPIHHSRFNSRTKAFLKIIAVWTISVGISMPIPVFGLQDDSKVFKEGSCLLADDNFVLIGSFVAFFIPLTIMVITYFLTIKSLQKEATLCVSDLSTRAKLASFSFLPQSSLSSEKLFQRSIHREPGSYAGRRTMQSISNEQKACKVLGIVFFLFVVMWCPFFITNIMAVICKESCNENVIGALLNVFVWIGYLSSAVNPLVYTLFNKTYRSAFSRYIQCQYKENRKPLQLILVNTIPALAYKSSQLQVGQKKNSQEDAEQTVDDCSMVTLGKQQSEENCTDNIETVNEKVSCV
Chain of Serotonin 2 (5-HT2) receptor (Rattus norvegicus) (P30994 whole entry, looked up): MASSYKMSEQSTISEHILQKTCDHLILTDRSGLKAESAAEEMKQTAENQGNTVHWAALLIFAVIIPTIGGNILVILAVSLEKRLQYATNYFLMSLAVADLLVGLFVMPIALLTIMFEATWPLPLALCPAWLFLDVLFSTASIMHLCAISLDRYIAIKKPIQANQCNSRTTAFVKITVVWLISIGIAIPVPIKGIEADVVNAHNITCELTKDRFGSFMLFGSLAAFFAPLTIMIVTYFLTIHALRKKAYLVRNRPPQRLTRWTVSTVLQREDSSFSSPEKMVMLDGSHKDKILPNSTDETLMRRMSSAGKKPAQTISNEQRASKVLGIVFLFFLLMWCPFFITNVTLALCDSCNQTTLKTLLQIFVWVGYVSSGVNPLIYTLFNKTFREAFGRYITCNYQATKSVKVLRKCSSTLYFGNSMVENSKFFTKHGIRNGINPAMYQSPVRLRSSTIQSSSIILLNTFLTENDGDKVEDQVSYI

Row | SMILES | ED50 at 30 mg/kg [1] | ED50 [2] | behavior [3] | inhibition [4] | inhibition [5] | inhibition [6] | Ki [7] | inhibition [8] | ED50 [9] | behavior [10] | inhibition [11] | Ki [12] | Ki [13] | Ki [14] | inhibition [15] | ED50 [16] | behavior [17] | inhibition [18] | behavior [19] | inhibition [20]
1 | O=[N+]([O-])c1ccc([C@@H]2CN3CCC[C@H]3c3ccccc32)cc1 | > 30 mg/kg | > 30 mg/kg | Weak | 21% | 10% | 25% | – | – | – | – | – | – | – | – | – | – | – | – | – | –
2 | Br.Oc1ccc([C@@H]2CN3CCC[C@@H]3c3ccccc32)cc1O | – | 0.19 mg/kg | – | – | – | – | > 1000 nM | 5% | 0.11 mg/kg | Stimulant | 0% | 10.1 nM | 0.81 nM | 675 nM | 26% | – | – | – | – | –
3 | c1ccc([C@@]23CCCN2CCc2ccccc23)cc1 | – | > 60 mg/kg | – | 0% | 4% | 4% | – | – | – | – | – | – | – | – | – | inactive | Weak/Overt convulsant | – | – | –
4 | Br.Oc1cc2c(cc1O)[C@H]1CCCN1C[C@H]2c1ccccc1 | – | 0.87 mg/kg | – | – | – | – | 106 nM | 20% | 0.53 mg/kg | Stimulant | 0% | 43.5 nM | 10.5 nM | 87 nM | 21% | – | – | 46% | – | –
5 | C[C@H]1[C@@H](c2ccccc2)c2ccccc2[C@@H]2CCCN21 | – | > 60 mg/kg | Weak | 3% | 0% | 3% | – | – | – | – | – | – | – | – | – | inactive | – | – | – | –
6 | Br.COc1ccc2c(c1)[C@@H]1CCCN1C[C@H]2c1ccccc1 | – | ~40 mg/kg | – | – | – | – | – | – | 8 mg/kg | – | – | 38.9 nM | 20.9 nM | – | – | – | – | – | Significant depressant | 21%
7 | F[C@@]1(c2ccccc2)CN2CCC[C@H]2c2ccccc21 | > 30 mg/kg | > 30 mg/kg | – | 22% | – | -3% | – | – | – | – | – | – | ~100 nM | – | – | – | Weak/Overt convulsant | – | – | –

From ChEMBL document CHEMBL1123812, “Pyrroloisoquinoline antidepressants. 2. In-depth exploration of structure-activity relationships” (J Med Chem, 1987)
